# Measurements published in ChEMBL document CHEMBL1127647, “Synthesis and antiviral activities of 8-alkynyl-, 8-alkenyl-, and 8-alkyl-2'-deoxyadenosine analogues” (1994).
# Legend:
# Format in all cases: functional
# ESM = experiment: Minimum inhibitory concentration to reduce cytopathicity by 50% in morphology of human embryonic skin-muscle cells (ESM)
# Vaccinia virus = experiment: Minimum inhibitory concentration required for antiviral activity to reduce Vaccinia virus (VV) induced cytopathicity in human embryonic skin-muscle cells (ESM); details: Orthopoxvirus vaccinia
# Summary of the method: (§1)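 Endpoint is the compound concentration that reduces virus-induced cytopathicity in the host cell monolayer by 50%.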
# [1] = system: Vesicular stomatitis virus; experiment: Minimum inhibitory concentration required for antiviral activity to reduce Vesicular stomatitis virus (VSV) induced cytopathicity in human embryonic skin-muscle cells (ESM); summary of the method: as §1
# HEL [2] = experiment: Minimum inhibitory concentration required for antiviral activity to reduce Cytomegalovirus (CMV) (AD-169) induced cytopathicity in human embryonic lung cells (HEL); summary of the method: as §1
# HEL [3] = experiment: Minimum inhibitory concentration required for antiviral activity to reduce Cytomegalovirus (CMV) (Davis) induced cytopathicity in human embryonic lung cells (HEL); summary of the method: as §1
# HEL [4] = experiment: Minimum inhibitory concentration to reduce cytopathicity by 50% in proliferation of human embryonic lung cells (HEL)
# Summary of the method: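 Host cell toxicity is read as the compound concentration that reduces HEL cell proliferation by 50%.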
# Human alphaherpesvirus 1 = experiment: Minimum inhibitory concentration required for antiviral activity to reduce TK-HSV-1 (B2006) induced cytopathicity in human embryonic skin-muscle cells (ESM); summary of the method: as §1
# HEL [5] = experiment: Minimum inhibitory concentration required for antiviral activity to reduce TK Varicella Zoster virus (VZV) (07/1) induced cytopathicity in human embryonic lung cells (HEL)
# HEL [6] = experiment: Minimum inhibitory concentration required for antiviral activity to reduce Varicella Zoster virus (VZV) (Oka) induced cytopathicity in human embryonic lung cells (HEL)
# [7] = system: Respiratory syncytial virus; experiment: Minimum inhibitory concentration required for antiviral activity to reduce Respiratory syncytial virus (RSV) (Long) induced cytopathicity in human carcinoma cells (HeLa); summary of the method: as §1
# HeLa = experiment: Minimum inhibitory concentration to reduce cytopathicity by 50% in morphology of human carcinoma cells (HeLa)
# Summary of the method: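 Cytotoxicity endpoint is the minimum compound concentration that causes a microscopically detectable alteration of normal host cell morphology.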
# MDCK [8] = experiment: Minimum inhibitory concentration required for antiviral activity to reduce Influenza A virus (Ishikawa) induced cytopathicity in Madin-Darby canine kidney cells (MDCK); details: Canis lupus familiaris; summary of the method: as §1
# MDCK [9] = experiment: Minimum inhibitory concentration required for antiviral activity to reduce influenza B virus (Singapore) induced cytopathicity in Madin-Darby canine kidney cells (MDCK); details: Canis lupus familiaris; summary of the method: as §1
# MDCK [10] = experiment: Minimum inhibitory concentration to reduce cytopathicity by 50% in morphology of Madin-Darby canine kidney cells (MDCK); details: Canis lupus familiaris
Compound,MIC (ESM) [µg/mL],MIC (Vaccinia virus) [µg/mL],MIC [1] [µg/mL],MIC (HEL [2]) [µg/mL],MIC (HEL [3]) [µg/mL],MIC (HEL [4]) [µg/mL],MIC (Human alphaherpesvirus 1) [µg/mL],MIC (HEL [5]) [µg/mL],MIC (HEL [6]) [µg/mL],MIC [7] [µg/mL],MIC (HeLa) [µg/mL],MIC (MDCK [8]) [µg/mL],MIC (MDCK [9]) [µg/mL],MIC (MDCK [10]) [µg/mL]
Nc1nc2c(ncn2COCCO)c(=O)[nH]1 [ACYCLOVIR],> 400,> 400,> 400,35,50,> 200,100,–,–,–,–,–,–,–
C#Cc1nc2c(N)ncnc2n1[C@H]1C[C@H](O)[C@@H](CO)O1,10,> 4,> 4,2,4,2,> 4,4,7,> 4,4,> 20,> 20,20
CCc1nc2c(N)ncnc2n1[C@H]1C[C@H](O)[C@@H](CO)O1,> 400,> 400,> 400,70,70,> 200,300,55,> 100,> 200,> 200,> 200,> 200,> 200
Nc1ncnc2c1ncn2[C@H]1C[C@H](O)[C@@H](CO)O1 [DEOXYADENOSINE],> 400,> 400,> 400,> 100,> 100,–,> 400,> 100,> 100,20,200,> 200,> 200,> 200
CCCC#Cc1nc2c(N)ncnc2n1[C@H]1C[C@H](O)[C@@H](CO)O1,400,150,70,10,10,10,100,20,40,> 100,100,30,> 100,100
CCCCCCCc1nc2c(N)ncnc2n1[C@H]1C[C@H](O)[C@@H](CO)O1,> 100,20,> 40,4,4,13,> 40,6,10,20,100,20,> 100,100
C/C=C\c1nc2c(N)ncnc2n1[C@H]1C[C@H](O)[C@@H](CO)O1,≥ 100,> 100,> 100,> 50,> 50,> 50,> 100,> 50,> 50,> 200,> 200,> 200,> 200,> 200
CCC/C=C\c1nc2c(N)ncnc2n1[C@H]1C[C@H](O)[C@@H](CO)O1,≥ 200,> 100,> 100,> 50,> 50,40,> 100,> 50,> 50,100,> 200,> 200,> 200,> 200
CC#Cc1nc2c(N)ncnc2n1[C@H]1C[C@H](O)[C@@H](CO)O1,> 400,300,150,20,20,40,150,40,40,> 200,> 200,> 200,> 200,> 200
CCCc1nc2c(N)ncnc2n1[C@H]1C[C@H](O)[C@@H](CO)O1,> 400,70,400,20,20,170,> 300,7,20,> 200,> 200,> 200,> 200,> 200
CCCCCC#Cc1nc2c(N)ncnc2n1[C@H]1C[C@H](O)[C@@H](CO)O1,> 200,7,20,2,7,6,> 100,8,15,30,100,> 100,100,100
NC(=O)c1ncn([C@@H]2O[C@H](CO)[C@@H](O)[C@H]2O)n1 [RIBAVIRIN],> 400,70,> 400,–,–,–,> 300,–,–,–,–,–,–,–
O=c1[nH]c(=O)n([C@H]2C[C@H](O)[C@@H](CO)O2)cc1/C=C/Br [BRIVUDINE],> 400,2,> 400,70,70,> 200,> 200,> 10,0.004,–,–,–,–,–
CCCCC/C=C\c1nc2c(N)ncnc2n1[C@H]1C[C@H](O)[C@@H](CO)O1,> 100,20,> 40,30,20,20,> 40,10,15,14,100,12,> 100,100
CCCCCc1nc2c(N)ncnc2n1[C@H]1C[C@H](O)[C@@H](CO)O1,> 200,150,70,10,10,30,> 100,20,20,> 100,100,> 100,> 100,100
